Where only a bound is given, the exact number is not on record here.

One series has as its system Vaccinia virus. The experiment in a line: Antiviral activity against Vaccinia virus Elstree-Lister ATCC VR-1549 infected in african green monkey Vero-76 cells assessed as reduction in viral plaque after 3 days by crystal violet staining. The class given is functional, organism-based. The note with it: Orthopoxvirus vaccinia, Elstree-Lister ATCC VR-1549, Vero 76, 72 h.

A short description of series [1]: Antiviral activity against BVDV1 NADL ATCC VR-534 infected in MDBK cells assessed as inhibition of virus-induced cytopathogenicity after 3 to 4 days by MTT assay. The class given is functional, cell-based, Bovine viral diarrhea virus 1-NADL. The note with it: Bovine viral diarrhea virus isolates and strains, ATCC VR-534, MDBK. A digest of the protocol:
(§1)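 BHK (5×10^4/well) or MDBK (3×10^4/well) cells grown to confluent monolayers overnight, infected at m.o.i. 0.01 in maintenance MEM-Earl with 0.5% inactivated FBS. Serially diluted compounds added after 1 h. Viability read by MTT after 3–4 days at 37 °C. Values are expressed as % of untreated controls, and EC50 is derived by linear regression. Duplicate samples.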
For orientation: Cytopathic effects are the visible damage that an infection or toxin causes in cultured cells.

The test system of series [2] is Mammalian orthoreovirus 1. Nature of the series: Antiviral activity against Reovirus 1 3651 ATCC VR-214 infected in BHK21 cells assessed as inhibition of virus-induced cytopathogenicity after 3 to 4 days by MTT assay. The class given is functional, organism-based. Particulars: Mammalian orthoreovirus 1, 3651 ATCC VR-214, BHK-21. The procedure, abridged: as §1
The next series deals with Coxsackievirus B5. Nature of the series: Antiviral activity against Coxsackie virus type B5 Ohio-1 ATCC VR-29 infected in african green monkey Vero-76 cells assessed as reduction in viral plaque after 3 days by crystal violet staining. Particulars: Enterovirus B, Ohio-1 ATCC VR-29, Vero 76, 72 h. The class given is functional, organism-based. The procedure, abridged:
(§2)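 Vero-76 monolayers (2×10^5 cells/well) infected for 2 h at 50–100 PFU/well. Unadsorbed virus removed. D-MEM with 1% inactivated FBS, 0.75% methylcellulose and serial compound dilutions added. Incubation at 37 °C for 3 days (CVB-5, HSV-1) or 5 days (RSV). Fixed and stained with 50% ethanol/0.8% crystal violet, then plaques counted. EC50 by linear regression versus untreated controls.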

Series [3] is described as follows: Antiviral activity against Human respiratory syncytial virus A2 ATCC VR-1540 infected in african green monkey Vero-76 cells assessed as reduction in viral plaque after 5 days by crystal violet staining. The class given is functional, cell-based. Particulars: ATCC VR-1540, Vero 76, 120 h. The procedure, abridged:
as §2

A short description of series [4]: Cytotoxicity against african green monkey Vero 76 cells after 48 to 96 hrs by MTT assay. The class given is cell-based. The note with it: chlorocebus sabaeus. On the technique in general: Formazan colour is commonly taken as a measure of viable cells.
Series [5] can be described thus: Cytotoxicity against MDBK cells after 48 to 96 hrs by MTT assay. The class given is cell-based, Bos taurus. Particulars: cattle. The procedure, abridged: (§3)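 Mock-infected MDBK (6×10^5 cells/mL, MEM-E with 10% horse serum) or BHK (1×10^6 cells/mL, MEM-E with 10% FBS) cells incubated with serial compound dilutions at 37 °C and 5% CO2. Viability measured by MTT after 48–96 h. CC50 by linear regression against untreated controls.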

A further series has as its system Human alphaherpesvirus 1. Nature of the series: Antiviral activity against Herpes simplex virus type 1 KOS ATCC VR-1493 infected in african green monkey Vero-76 cells assessed as reduction in viral plaque after 3 days by crystal violet staining. Particulars: Human alphaherpesvirus 1, KOS ATCC VR1493, Vero 76, 72 h. The class given is functional, organism-based. The procedure, abridged: as §2

For series [6], the system named is Vesicular stomatitis Indiana virus. Nature of the series: Antiviral activity against Vesicular stomatitis virus indiana ATCC VR-1540 infected in african green monkey Vero-76 cells assessed as reduction in viral plaque after 2 days by crystal violet staining. The class given is functional, organism-based. The note with it: ATCC VR-1540, Vero 76, 48 h.
Series [7] can be described thus: Cytotoxicity against BHK21 cells by MTT assay. The class given is cell-based, Mesocricetus auratus. Particulars: hamster, BHK-21 cells. A digest of the protocol:
as §3

The next series deals with Yellow fever virus. Nature of the series: Antiviral activity against Yellow fever virus 17D infected in BHK21 cells assessed as inhibition of virus-induced cytopathogenicity after 3 to 4 days by MTT assay. The class given is functional, cell-based. Particulars: BHK-21.
In another series the test system is Poliovirus 1. Nature of the series: Antiviral activity against Polio virus type 1 strain sabin ATCC VR-1562 infected in african green monkey Vero-76 cells assessed as reduction in viral plaque after 2 days by crystal violet staining. The note with it: Enterovirus C, ATCC VR-1562, Vero 76, 48 h. The class given is functional, cell-based, Human poliovirus 1 strain Sabin.

A word on the EC50: it is the concentration needed to bring the measured effect to its halfway point. On to `O=[N+]([O-])c1ccc(-c2nc3cc(Cl)c(Cl)cc3[nH]2)cc1`, for which, in the series on Vaccinia virus, the EC50 was 0.1 µM.
For the molecule `O=[N+]([O-])c1ccc2[nH]c(-c3ccccc3)nc2c1`, in series [1], the EC50 is 1.5 µM.
As usually defined, the CC50 is the concentration at which the toxic effect on the cells reaches its halfway point. On to `CC(=O)c1ccc2[nH]c(-c3ccccc3)nc2c1`, for which the EC50 is above 100 µM in [2]; above 100 µM with Coxsackievirus B5; above 100 µM in [3]; 100 µM in [1]; above 100 µM with Vaccinia virus; above 100 µM with Human alphaherpesvirus 1. In addition, the EC50 (in series [6]; with Yellow fever virus; in the series on Poliovirus 1) was above 100 µM in each case. In addition, the CC50 in series [4], in series [5] and in series [7] was above 100 µM each time.
As for `CC(=O)c1ccc2[nH]c(-c3ccc(Cl)cc3)nc2c1`, the EC50 (in series [2]; in the series on Coxsackievirus B5; in series [3]; in series [1]; in the series on Vaccinia virus; in the series on Human alphaherpesvirus 1) was above 100 µM throughout. In addition, the EC50 (in series [6]; in the series with Yellow fever virus; with Poliovirus 1) was above 100 µM each time. Also, the CC50 in [4], in series [5] and in series [7] was above 100 µM throughout.
Consider `CC(=O)c1ccc2[nH]c(-c3ccc(C(F)(F)F)cc3)nc2c1`, for which the EC50 was above 100 µM in series [2]; above 100 µM with Coxsackievirus B5; above 100 µM in series [3]; 15 µM in [1]; above 100 µM with Vaccinia virus; above 100 µM in the series on Human alphaherpesvirus 1. In addition, the half-maximal effective concentration (EC50) (in [6]; in the series on Yellow fever virus; with Poliovirus 1) was above 100 µM throughout. Also, the half-maximal cytotoxic concentration (CC50) in [4], in series [5] and in [7] was above 100 µM throughout.
Take `C/C(=N\O)c1ccc2[nH]c(-c3ccccc3)nc2c1`: the concentration giving a half-maximal response (EC50) (in series [2]; with Coxsackievirus B5; in series [3]; in [1]; in the series with Vaccinia virus; in the series with Human alphaherpesvirus 1) was above 100 µM in each case. In addition, the EC50 (in series [6]; with Yellow fever virus; in the series on Poliovirus 1) was above 100 µM each time. For the same molecule, the half-maximal cytotoxic concentration (CC50) in [4], in series [5] and in series [7] was above 100 µM throughout.
In the case of `C/C(=N\O)c1ccc2[nH]c(-c3ccc(C(F)(F)F)cc3)nc2c1`, the EC50 in [1] was above 55 µM. Moreover, half-maximal cytotoxicity in [5] (CC50) was put at 55 µM.
Regarding `COc1ccc(-c2nc3cc(/C(C)=N/O)ccc3[nH]2)cc1`, the EC50 was above 100 µM in series [2]; above 100 µM with Coxsackievirus B5; above 44 µM in series [1]; above 100 µM in the series with Vaccinia virus; above 44 µM in the series on Yellow fever virus; above 100 µM in the series with Poliovirus 1. Further, the cytotoxic concentration (CC50) in series [4] was above 100 µM; in series [5], 44 µM; in [7], 44 µM.
`C/C(=N\NC(N)=O)c1ccc2[nH]c(-c3ccccc3)nc2c1`: the EC50 in series [2] was above 100 µM; in the series with Coxsackievirus B5 it was above 100 µM; in series [3], above 100 µM; in [1], 50 µM; in the series on Vaccinia virus, above 100 µM; with Human alphaherpesvirus 1, above 100 µM. The EC50 (in series [6]; in the series with Yellow fever virus; with Poliovirus 1) was above 100 µM each time. In addition, the CC50 in [4], in series [5] and in [7] was above 100 µM each time.
On to `C/C(=N\NC(N)=O)c1ccc2[nH]c(-c3ccc(Cl)cc3)nc2c1`, for which the EC50 (in series [2]; in the series on Coxsackievirus B5; in [3]; in [1]; in the series with Vaccinia virus; in the series with Human alphaherpesvirus 1) was above 100 µM in each case. The EC50 (in series [6]; with Yellow fever virus; in the series on Poliovirus 1) was above 100 µM throughout. Also, the CC50 in series [4], in series [5] and in series [7] was above 100 µM throughout.
For the molecule `C/C(=N\NC(N)=O)c1ccc2[nH]c(-c3ccc(C(F)(F)F)cc3)nc2c1`, the 50% effective concentration (EC50) in [2] was above 100 µM; in the series on Coxsackievirus B5, above 100 µM; in series [3], above 100 µM; in series [1], 45 µM; in the series with Vaccinia virus, above 100 µM; in the series with Human alphaherpesvirus 1, above 100 µM. For the same molecule, the EC50 (in series [6]; with Yellow fever virus; with Poliovirus 1) was above 100 µM each time. The CC50 in series [4], in series [5] and in series [7] was above 100 µM each time.
Turning to `COc1ccc(-c2nc3cc(/C(C)=N/NC(N)=O)ccc3[nH]2)cc1`, the concentration giving a half-maximal response (EC50) in [1] worked out at 11 µM. The same molecule displayed a 50% cytotoxic concentration (CC50) in [5] of 25 µM.
The corresponding values for `COc1ccc(-c2nc3cc(/C(C)=N/NC(N)=O)ccc3n2C2CCCCC2)cc1` are above 54 µM and 54 µM.
Regarding `C/C(=N\NC(N)=O)c1ccc2c(c1)nc(-c1ccc(C(F)(F)F)cc1)n2C1CCCCC1`, the EC50 (in [2]; in the series on Coxsackievirus B5; in series [3]; in [1]; in the series with Vaccinia virus; in series [6]) was above 100 µM throughout. Besides, the half-maximal effective concentration (EC50) in the series with Yellow fever virus and in the series with Poliovirus 1 was above 100 µM in each case. The half-maximal cytotoxic concentration (CC50) in series [4], in series [5] and in series [7] was above 100 µM in each case.
For the molecule `C/C(=N\NC(N)=O)c1ccc2c(c1)nc(-c1ccoc1)n2C1CCCCC1`, the EC50 in series [1] came to 100 µM. The same molecule had a 50% cytotoxic concentration (CC50) in [5] above 100 µM.
As to `Cc1cc2nc(-c3cccc4ccccc34)[nH]c2cc1C`, the EC50 with Yellow fever virus is 6 µM.
For `Nc1ccc(-c2nc3cc(Cl)ccc3[nH]2)c2ccccc12`, in the series with Yellow fever virus, the EC50 came out at 27 µM.
For the molecule `Nc1ccc(-c2nc3cc(Cl)c(Cl)cc3[nH]2)c2ccccc12`, the EC50 in the series with Yellow fever virus turned out to be 16 µM.
`CC(=O)c1ccc2[nH]c(/C=C/c3ccc([N+](=O)[O-])cc3)nc2c1`: the EC50 in [1] was 1.7 µM.
For the molecule `CC(=O)Nc1ccc(/C=C/c2nc3cc(C(F)(F)F)ccc3[nH]2)cc1`, the concentration giving a half-maximal response (EC50) in series [3] was 1 µM.
On the same count and under the same terms, then `Clc1ccc2c(c1)nc(Cn1nc3ccccc3n1)n2C[C@H]1CCCN2CCCCC12` (stereo partly drawn), with 0.03 µM.
In the case of `C[C@@]1(O)[C@H](O)[C@@H](CO)O[C@H]1n1ccc(N)nc1=O`, the EC50 in [2] was determined as 16 µM. Also, in [7], the half-maximal cytotoxic concentration (CC50) is above 100 µM.
With `C[C@@]1(O)[C@H](O)[C@@H](CO)O[C@H]1n1cnc2c(=O)[nH]c(N)nc21` [2'-B-METHYL-GUANOSINE], the EC50 in series [1] stood at 1.1 µM. In addition, the CC50 in series [5] and in series [7] was above 10 µM each time.
As for `C#C[C@@]1(O)[C@H](O)[C@@H](CO)O[C@H]1n1ccc(N)nc1=O` [2'-ETHYNYL-D-CYTIDINE], the EC50 in the series with Coxsackievirus B5 came to 27 µM; in the series on Poliovirus 1 it was 23 µM. The same molecule yielded a cytotoxic concentration (CC50) in series [4] above 100 µM.
As to `O=c1cnn([C@@H]2O[C@H](CO)[C@@H](O)[C@H]2O)c(=O)[nH]1` [6-AZAURIDINE], the half-maximal effective concentration (EC50) in series [3] was 1.2 µM. Moreover, in [4], the CC50 is at least 12.5 µM.
In the case of `Nc1nc2c(ncn2COCCO)c(=O)[nH]1` [ACYCLOVIR], in series [4], the CC50 is above 100 µM.
In series [4], `COc1c(C)c2c(c(O)c1C/C=C(\C)CCC(=O)O)C(=O)OC2` [MYCOPHENOLIC ACID] gave a 50% cytotoxic concentration (CC50) of at least 12.5 µM. The EC50 in the series on Vaccinia virus amounted to 1.5 µM.

(Values after ChEMBL document CHEMBL2034874, “5-acetyl-2-arylbenzimidazoles as antiviral agents. Part 4” (Eur J Med Chem, 2012).)
